Values joined by “and” are separate entries in the source; they are usually repeats but may differ in a detail not shown here. Equal entries are not always repeated. Where two headings read alike, the source gives them in different places.
Legend:
[1] = rat plasma; cited from earlier work
[2] = format: in vivo, Wistar rats; conditions: for mean Ke/p (RBC/plasma partition coefficient): mean (± SD) of all 12 rats, 1 and 4 h after i.p. treosulfan 500 mg/kg; for Cp: plasma; for Ce: red blood cells
In short: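 Wistar rats, 10 weeks old (6 male, 6 female), received a single i.p. bolus of 500 mg/kg in sterile water (10 mL/kg), with ketamine/xylazine anaesthesia. K2EDTA cardiac blood was taken at 1 or 4 h and spun at 3645×g for 5 min at 20 °C. Plasma and RBC were acidified with citric acid; RBC were lysed by three freeze–thaw cycles. HPLC–MS/MS used codeine as internal standard. Ke/p = Ce/Cp.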

[3] = format: in vitro ADME, rat; conditions: three freeze-thaw cycles, n = 3, range of means over QC levels
In short: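 Freeze–thaw stability of quality-control samples prepared by spiking drug-free rat plasma and drug-free RBC lysate (from three freeze–thaw cycles) at treosulfan 5.5, 55 and 800 μM and S,S-EBDM 9.4 and 94 μM. Samples were processed like study samples and assayed by HPLC–MS/MS. Stability was taken as the final/initial concentration ratio and reported as the range of means across QC levels.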

[4] = rat lungs; cited from earlier work
[5] = treosulfan to S,S-EBDM; S,S-EBDM to (2S,3S)-1,2:3,4-diepoxybutane; cited from earlier work
[6] = individual female rats, 1 h after i.p. bolus treosulfan 500 mg/kg
[7] = individual female rats, 4 h after i.p. bolus treosulfan 500 mg/kg
[8] = individual male rats, 1 h after i.p. bolus treosulfan 500 mg/kg
[9] = individual male rats, 4 h after i.p. bolus treosulfan 500 mg/kg

Structure (SMILES) | unbound fraction [1] | mean Ke/p (RBC/plasma partition coefficient) [2] | Cp [2, 6] | Cp [2, 7] | Cp [2, 8] | Cp [2, 9] | Ce [2, 8] | Ce [2, 9] | Stability (final/initial concentration) ([3]; rat RBC lysate) | Stability (final/initial concentration) ([3]; rat plasma) | tissue-to-plasma concentration ratio [4] | t1/2 of nonenzymatic epoxidation [5] [h]
CS(=O)(=O)OC[C@H](O)[C@@H]1CO1 [S,S-EBDM, (2S,3S)-1,2-epoxy-3,4-butanediol 4-methanesulfonate] | ≥ 0.94 | 0.60 ± 0.09 | 64 µM and 22 µM | 5.6 µM and 6.2 µM | 58 µM and 61 µM and 3.6 µM | 8.4 µM and 5.5 µM | 36 µM and 34 µM and 2.1 µM | 6.7 µM and 3.5 µM | 86.7–89.8% | 88.3–89.4% | ~0.6 | 3.4
CS(=O)(=O)OC[C@H](O)[C@@H](O)COS(C)(=O)=O [Treosulfan] | ≥ 0.94 | 0.74 ± 0.12 | 1164 µM and 300 µM and 349 µM | 113 µM and 83 µM | 943 µM and 1189 µM and 28.8 µM | 112 µM and 120 µM and 30 µM | 704 µM and 779 µM and 24.2 µM | 94 µM and 87 µM and 26 µM | 85.8–104.8% | 90.7–108.8% | about 0.8 | 1.5
